The values that follow come from ChEMBL document CHEMBL1124216, “A novel class of potential central nervous system agents. 3-Phenyl-2-(1-piperazinyl)-5H-1-benzazepines” (1988).

Structures are written as SMILES.

Common to all, as to assay type: functional
The subject of experiment [1] is Mus musculus. Nature of the experiment: Antimaximal electroshock seizure (MES) activity in mice after peroral administration of 100 mg/kg of compound; 0/5. The conditions noted are these: route oral.
Experiment [2] deals with Mus musculus. Nature of the experiment: Antiexploratory activity (EXPL) of mice determined by an antimex activity meter,100 mg/kg of dose was administered perorally; No inhibition.
Experiment [3] relates to Mus musculus. Nature of the experiment: Antitremorine activity(TRM) of mice after peroral administration of 100 mg/kg of compound; Slight inhibition (31-50%). To be noted: route oral.
For experiment [4], the system named is Mus musculus. Nature of the experiment: Antireserpine activity (RES) of mice after peroral administration of 100 mg/kg of compound; No inhibition. The conditions noted are these: route oral.
Experiment [5] deals with Mus musculus. In words: Antimaximal electroshock seizure (MES) activity in mice after peroral administration of 10 mg/kg of compound; 0/5. To be noted: route oral.
Experiment [6] relates to Mus musculus. In words: Antitremorine activity(TRM) of mice after peroral administration of 100 mg/kg of compound; Moderate inhibition (51-71%). The conditions noted are these: route oral.
Experiment [7] deals with Mus musculus. Nature of the experiment: Antiexploratory activity (EXPL) of mice determined by an antimex activity meter, 100 mg/kg of dose was administered perorally; Slight inhibition (31-50%). To be noted: route oral.
Experiment [8] concerns Mus musculus. Nature of the experiment: Antimaximal electroshock seizure (MES) activity in mice after peroral administration of 100 mg/kg of compound; 5/5. The conditions noted are these: route oral.
Experiment [9] deals with Mus musculus. Nature of the experiment: Antiexploratory activity (EXPL) of mice determined by an antimex activity meter, 50 mg/kg of dose was administered perorally; No inhibition. The conditions noted are these: route oral.
The subject of experiment [10] is Mus musculus. In words: Antireserpine activity (RES) of mice after peroral administration of 50 mg/kg of compound; Slight inhibition (31-50%). The conditions noted are these: route oral.
The subject of experiment [11] is Mus musculus. Nature of the experiment: Antitremorine activity(TRM) of mice after peroral administration of 100 mg/kg of compound; No inhibition. To be noted: route oral.
Experiment [12] has as its system Mus musculus. Nature of the experiment: Antireserpine activity (RES) of mice after peroral administration of 100 mg/kg of compound; Slight inhibition (31-50%). The conditions noted are these: route oral.
Experiment [13] deals with Mus musculus. Nature of the experiment: Antimaximal electroshock seizure activity was determined in mice when administered perorally. To be noted: po.
The subject of experiment [14] is Mus musculus. In words: Antiexploratory activity (EXPL) of mice determined by an antimex activity meter, 100 mg/kg of dose was administered perorally; Moderate inhibition (51-71%). To be noted: route oral.
Experiment [15] relates to Mus musculus. In words: Antireserpine activity (RES) of mice after peroral administration of 50 mg/kg of compound; No inhibition. The conditions noted are these: route oral.
Experiment [16] relates to Mus musculus. Nature of the experiment: Antiexploratory activity (EXPL) of mice determined by an antimex activity meter, 100 mg/kg of dose was administered perorally; No inhibition. The conditions noted are these: route oral.
For experiment [17], the system named is Mus musculus. In words: Antipentylene tetrazole activity was determined in mice when administered perorally. To be noted: po. The method in brief:
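Groups of five male Std-ddY mice received compound orally in 0.5% tragacanth, then pentylenetetrazole 175 mg/kg ip. Blockade of the tonic extensor component scored as anticonvulsant. ED50 was the dose protecting 50% of animals (Litchfield-Wilcoxon).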

The subject of experiment [18] is Mus musculus. Nature of the experiment: Antitremorine activity(TRM) of mice after peroral administration of 100 mg/kg of compound. To be noted: route oral.

In the experiment with Mus musculus [1], `CCCN1CCN(C2=Nc3ccc(CC)cc3CC=C2c2ccccc2)CC1.O=C(O)/C=C/C(=O)O` showed an Activity of 0. Further, the Inhibition in the experiment on Mus musculus [2] is given as below 30%. Also, the inhibition in vivo at 100 mg/kg in the experiment on Mus musculus [3] is 31%; in the experiment on Mus musculus [4], below 30%.

On to `CCc1ccc2c(c1)CC=C(c1ccccc1)C(N1CCN(CC)CC1)=N2.Cl.Cl`, for which the figures for the Activity with Mus musculus [5] and with Mus musculus [8] were 0 and 5, respectively. For the same compound, the inhibition in vivo at 100 mg/kg in the experiment on Mus musculus [4] is below 30%; in the experiment with Mus musculus [6], 51%; in the experiment with Mus musculus [7] it was 31%.

For the compound `Clc1ccc(C2=CCc3ccccc3N=C2N2CCN(Cc3ccccc3)CC2)cc1`, the inhibition in vivo at 50 mg/kg was below 30% in the experiment with Mus musculus [9] and 31% with Mus musculus [10].

Compound `CCc1ccc2c(c1)CC=C(c1ccccc1)C(N1CCN(C(C)C)CC1)=N2.O=C(O)/C=C/C(=O)O` yielded an Inhibition with Mus musculus [2] below 30%. In addition, the Activity in the experiment on Mus musculus [5] is recorded as 0; in the experiment with Mus musculus [8] it was 5. In addition, the inhibition in vivo at 100 mg/kg is below 30% in the experiment with Mus musculus [4] and 51% in the experiment with Mus musculus [6].

Regarding `CN1CCN(C2=Nc3ccccc3CC=C2c2ccccc2)CC1.Cl.Cl`, the inhibition in vivo at 100 mg/kg with Mus musculus [11] is below 30%; in the experiment on Mus musculus [12] it was 31%; in the experiment on Mus musculus [14], 51%. Moreover, in the experiment on Mus musculus [13], the ED50 was above 100 mg/kg. This compound had an Activity with Mus musculus [1] of 0.

In the case of `CN1CCN(C2=Nc3ccccc3CC=C2c2ccc(C(F)(F)F)cc2)CC1`, the inhibition in vivo at 50 mg/kg in the experiment with Mus musculus [9] and in the experiment with Mus musculus [15] was below 30% in each case.

For the compound `Cl.OC1(c2ccc(Cl)cc2)CCN(C2=Nc3ccc(Br)cc3CC=C2c2ccccc2)CC1`, the inhibition in vivo at 100 mg/kg with Mus musculus [11] and in the experiment on Mus musculus [4] was below 30% each time. In the experiment with Mus musculus [1], this compound returned an Activity of 0. This compound also came in with an Inhibition in the experiment with Mus musculus [2] below 30%.

Regarding `NC(=O)N1CCN(C2=Nc3ccc(Br)cc3CC=C2c2ccccc2)CC1`, the inhibition in vivo at 100 mg/kg with Mus musculus [11], in the experiment on Mus musculus [16] and in the experiment with Mus musculus [4] was below 30% each time. The same compound returned an Activity in the experiment with Mus musculus [8] of 5.

In the experiment with Mus musculus [1], `CN1CCN(C2=Nc3ccccc3CC=C2c2ccc(Cl)cc2)CC1.Cl.Cl` came in with an Activity of 0. Further, the inhibition in vivo at 100 mg/kg is 31% in the experiment on Mus musculus [3], below 30% with Mus musculus [4] and 31% in the experiment with Mus musculus [7].

With `CCN1CCN(C2=Nc3ccccc3CC=C2c2ccc(Cl)cc2)CC1.Cl.Cl`, the figures for the inhibition in vivo at 100 mg/kg with Mus musculus [11], in the experiment on Mus musculus [4] and in the experiment with Mus musculus [14] were below 30%, below 30% and 51%, respectively. For the same compound, the Activity in the experiment with Mus musculus [1] was 0.

In the case of `CN1CCN(C2=Nc3ccc(Br)cc3CC=C2c2ccccc2)CC1.Cl.Cl`, the ED50 in the experiment on Mus musculus [13] is 31.2 mg/kg; in the experiment with Mus musculus [17] it was 8.3 mg/kg. Besides, the inhibition in vivo at 100 mg/kg with Mus musculus [16] was below 30%; in the experiment with Mus musculus [4] it was below 30%; in the experiment with Mus musculus [18], above 71%. Also, in the experiment on Mus musculus [8], the Activity turned out to be 5.

As to `OCCN1CCN(C2=Nc3ccccc3CC=C2c2ccc(C(F)(F)F)cc2)CC1`, the inhibition in vivo at 50 mg/kg in the experiment on Mus musculus [9] and with Mus musculus [15] was below 30% in each case.

Take `CCN1CCN(C2=Nc3ccc(F)cc3CC=C2c2ccccc2)CC1.Cl.Cl`: the inhibition in vivo at 100 mg/kg in the experiment on Mus musculus [11] is below 30%; in the experiment on Mus musculus [4], below 30%; in the experiment on Mus musculus [14], 51%. In addition, the figures for the median effective dose (ED50) in the experiment on Mus musculus [13] and with Mus musculus [17] were above 500 mg/kg and above 100 mg/kg, respectively. The compound further came in with an Activity in the experiment with Mus musculus [1] of 0.

For `OCCN1CCN(C2=Nc3ccccc3CC=C2c2ccc(O)cc2)CC1`, the inhibition in vivo at 50 mg/kg with Mus musculus [9] and with Mus musculus [15] was below 30% throughout.
